Source: PubChem BioAssay
Active and inactive are the calls of the source.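 Rule for the calls, unless noted: active = viability loss from added drug above about 55%, and viability with drug at most 40%, in both replicates (limit read from the data, passing the limit was not always enough); inconclusive = both conditions met in only one replicate; inactive = neither replicate meets both conditions.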

Experiments:
[1] = Her2 expression decrease, cell viability multiplex – SKBR3 breast tumor cells, AlphaScreen, ATP viability, primary screen (AID 461;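 active = Her2 level under about 52% in both replicate screens, with viability over 70% of control, limit read from the data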;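 for Her2 level: lower value means less Her2 protein in the cells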;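 for viability: percent of carrier control wells set as 100% viability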); conditions: SKBR3 Her2 protein level, 18-24 h, measured here: SKBR3 viability, ATP luminescence, at 10 µM
[2] = target: Receptor tyrosine-protein kinase erbB-2 (Homo sapiens) (UniProt P04626); experiment: as above; conditions: 18-24 h, at 10 µM, stronger effect = lower value
Chain of Receptor tyrosine-protein kinase erbB-2 (Homo sapiens) (P04626 whole entry, looked up): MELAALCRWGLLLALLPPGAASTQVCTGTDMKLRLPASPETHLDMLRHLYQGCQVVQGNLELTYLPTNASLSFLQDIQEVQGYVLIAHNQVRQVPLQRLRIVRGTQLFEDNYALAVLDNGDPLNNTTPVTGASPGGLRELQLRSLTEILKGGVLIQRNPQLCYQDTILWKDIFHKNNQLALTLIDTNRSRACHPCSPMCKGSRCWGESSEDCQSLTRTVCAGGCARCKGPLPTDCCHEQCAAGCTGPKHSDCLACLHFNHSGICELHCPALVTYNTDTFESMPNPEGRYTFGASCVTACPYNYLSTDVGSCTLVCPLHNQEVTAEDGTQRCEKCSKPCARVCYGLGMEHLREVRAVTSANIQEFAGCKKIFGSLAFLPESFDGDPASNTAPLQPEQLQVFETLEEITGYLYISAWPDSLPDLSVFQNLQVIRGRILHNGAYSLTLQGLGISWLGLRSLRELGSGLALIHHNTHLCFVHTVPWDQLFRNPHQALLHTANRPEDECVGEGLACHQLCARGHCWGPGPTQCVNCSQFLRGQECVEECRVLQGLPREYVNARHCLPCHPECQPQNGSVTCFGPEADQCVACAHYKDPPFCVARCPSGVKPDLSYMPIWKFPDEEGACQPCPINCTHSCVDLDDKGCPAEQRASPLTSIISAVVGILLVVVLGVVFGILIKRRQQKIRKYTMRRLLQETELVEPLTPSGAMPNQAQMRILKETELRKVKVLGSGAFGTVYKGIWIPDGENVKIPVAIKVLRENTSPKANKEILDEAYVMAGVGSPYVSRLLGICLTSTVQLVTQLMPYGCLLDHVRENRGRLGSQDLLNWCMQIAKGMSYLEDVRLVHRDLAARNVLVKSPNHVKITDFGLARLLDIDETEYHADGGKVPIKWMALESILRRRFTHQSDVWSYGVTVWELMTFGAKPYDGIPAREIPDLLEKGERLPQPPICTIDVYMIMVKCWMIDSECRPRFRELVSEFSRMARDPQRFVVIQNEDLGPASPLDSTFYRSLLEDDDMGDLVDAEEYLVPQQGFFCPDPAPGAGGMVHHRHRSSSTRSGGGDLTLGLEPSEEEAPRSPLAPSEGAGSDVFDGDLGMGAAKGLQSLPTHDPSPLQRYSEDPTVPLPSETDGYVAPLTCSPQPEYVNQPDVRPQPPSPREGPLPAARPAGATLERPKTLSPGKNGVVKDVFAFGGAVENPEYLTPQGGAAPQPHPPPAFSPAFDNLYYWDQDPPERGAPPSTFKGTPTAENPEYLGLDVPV

[3] = reduced viability of SK-BR-3 breast cancer cells – cell-based, 24 h, human, pilot screen (AID 572;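 active = viability at or below 10% of carrier control in both of two separate runs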;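 note: compound exposure lasted between 18 and 24 h rather than exactly 24 h; 100% = carrier-treated control wells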); conditions: SK-BR-3 viability, CellTiter-Glo luminescence, at 10 µM, stronger effect = lower value
[4] = HUVEC growth inhibition – cell-based, human, primary screen (AID 575;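 active = viability at or below 30% in both replicate assays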;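 note: 100% = median of untreated cell wells with 0.1% DMSO on each plate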); conditions: HUVEC proliferation, CellTiter-Glo luminescence, 72 h; at 10 µM; stronger effect = lower value
Procedure, shortened: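 Test system: primary human umbilical vein endothelial cells. Quantity: 1250 cells/well. Compound: single 10 µM dose, 0.1% DMSO, from 5x medium stock. Timing: 72 h treatment at 37 °C. Detection: ATP-based CellTiter-Glo luminescent read. Benchmarks: vehicle and MePR control wells. Format: 384-well plates coated with collagen.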

[5] = H69AR cell proliferation blockers – human, duplicate replicates, primary screen (AID 580;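 active = viability at or under a set limit in both replicates, limit being median viability minus 3 SD, cut at about 48% in these data, passing the limit was not always enough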;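 note: 100% = mean luminescence of untreated wells and 0% = no signal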); conditions: H69AR lung tumor cells viability, ATP luminescence, 72 h; at 10 µM; stronger effect = lower value
[6] = MRP1 drug-resistance reversers in H69AR cells – cell-based, doxorubicin co-treatment, pilot screen (AID 601); conditions: CellTiter-Glo, 72 h, at 10 µM; for differential viability (reversal): stronger effect = higher value
[7] = yeast transport mutant growth inhibition pilot in 384-well plates, post-Golgi transport modulator project (AID 636; in the data active = inhibition above about 31%); conditions: absorbance 615 nm, about 18 h, stronger effect = higher value
[8] = growth suppression of yeast trafficking mutant, preliminary HTS, modulators of trafficking downstream of Golgi apparatus project, 1536-format plate, OD 615 nm (AID 637; in the data active = inhibition above about 30%); conditions: yeast transport mutant growth, absorbance 615 nm, 18 h; stronger effect = higher value
[9] = H69AR cells + 2 uM doxorubicin, measured here: viability with 2 uM doxorubicin, stronger effect = lower value
[10] = H69AR cells, compound alone cytotoxicity

Row | SMILES | viability [1] [%] | Her2 level [2] | viability [3] | viability [4] | viability [5] | differential viability (reversal) ([6]; H69AR cells + 2 uM doxorubicin) | viability [6, 9] [%] | viability [6, 10] [%] | inhibition [7] | inhibition [8]
1 | Cc1ccc(NC(=O)CSc2nnc(NC(=O)CN3CCOCC3)s2)cc1 | 102 | 82% (inactive) | 102% (inactive) | 98% (inactive) | 94.1% (inactive) | 9.71% (inactive) | 84.4 | 94.1 | -5.33% (inactive) | -2.46% (inactive)
2 | CCOC(=O)c1c(C)[nH]c(C(=O)COC(=O)C2CC2C)c1C (stereo not given) | 117 | 116% (inactive) | 117% (inactive) | 99.4% (inactive) | 102% (inactive) | 15.7% (inactive) | 85.8 | 102 | -4.93% (inactive) | 0.48% (inactive)
3 | CCn1c(=O)cc(SCC(=O)NCCN2CCN(Cc3ccccc3)CC2)c2ccccc21 | 89 | 89.5% (inactive) | 89% (inactive) | 80.5% (inactive) | 84.4% (inactive) | 7.1% (inactive) | 77.3 | 84.4 | -4.47% (inactive) | -3.09% (inactive)
4 | COc1ccc(-c2cc(C(F)(F)F)n3nc(C(=O)N4CCOCC4)nc3n2)cc1 | 88 | 116% (inactive) | 88% (inactive) | 101% (inactive) | 94.1% (inactive) | 4.48% (inactive) | 89.6 | 94.1 | -0.64% (inactive) | -4.17% (inactive)
5 | CCN1CCN(c2ncc(C(=O)N3CCN(c4ccccc4OC)CC3)c3ccccc23)CC1 | 81 | 87.5% (inactive) | 81% (inactive) | 98.8% (inactive) | 101% (inactive) | 14.7% (inactive) | 86.7 | 101 | -5.68% (inactive) | -1.8% (inactive)
6 | COC(=O)c1[nH]c2cccc(C)c2c1NC(=O)CN1CCCc2ccccc21 | 77.5 | 92% (inactive) | 77.5% (inactive) | 67.1% (inactive) | 78.8% (inactive) | 2.1% (inactive) | 76.7 | 78.8 | -1.47% (inactive) | 2.79% (inactive)
7 | CN(C)c1ccc(/C(=N\O)c2ccccc2)cc1 | 98.5 | 114% (inactive) | 98.5% (inactive) | 93.9% (inactive) | 92.8% (inactive) | 2.59% (inactive) | 90.3 | 92.8 | 0.13% (inactive) | -13.5% (inactive)
8 | COc1cccc(C2=Nn3c(nnc3-c3ccccc3O)SC2)c1 | 100 | 61% (inactive) | 100% (inactive) | 89.4% (inactive) | 67.2% (inactive) | -18.5% (inactive) | 85.7 | 67.2 | -3.16% (inactive) | -2.83% (inactive)
9 | CCN(CC)S(=O)(=O)c1ccc(C(=O)Oc2ccc3c(c2)OCO3)cc1 | 101 | 84% (inactive) | 101% (inactive) | 86.6% (inactive) | 90.5% (inactive) | 4.36% (inactive) | 86.1 | 90.5 | -5.53% (inactive) | -4.13% (inactive)
10 | COc1cc(C2=NOC(C(=O)NCc3ccc(F)cc3)C2)cc(OC)c1OC (stereo not given) | 84 | 74.5% (inactive) | 84% (inactive) | 39.9% (inactive) | 31.6% (active) | -52.3% (inactive) | 83.9 | 31.6 | -4.74% (inactive) | -1.43% (inactive)
11 | COc1cc(NC(=O)C(C)Oc2ccccc2)c(C(=O)O)cc1OC (stereo not given) | 116 | 90% (inactive) | 116% (inactive) | 96.4% (inactive) | 92.8% (inactive) | 11.7% (inactive) | 81.1 | 92.8 | -7.07% (inactive) | 2.13% (inactive)
12 | CCOC(=O)c1ccc(-c2c(C(=O)OCC)oc3cc(O)c(CC)cc3c2=O)o1 | 96.5 | 88.5% (inactive) | 96.5% (inactive) | 76.6% (inactive) | 83.3% (inactive) | -19.3% (inactive) | 103 | 83.3 | -3.42% (inactive) | 11.6% (inactive)
13 | CCn1nnnc1NCc1cccn1C | 88 | 83% (inactive) | 88% (inactive) | 105% (inactive) | 95.9% (inactive) | 3.54% (inactive) | 92.4 | 95.9 | -4.27% (inactive) | 2.3% (inactive)
14 | Cc1cc2c(cc(C(=O)NCc3cccnc3)n2Cc2ccc(Cl)cc2)o1 | 92 | 68.5% (inactive) | 92% (inactive) | 103% (inactive) | 98.2% (inactive) | -0.245% (inactive) | 98.5 | 98.2 | -1.45% (inactive) | -3.33% (inactive)
15 | CCCC(=O)Nc1cccc(NC(=O)CN2CCN(c3ccccc3OC)CC2)c1 | 98.5 | 83% (inactive) | 98.5% (inactive) | 96.6% (inactive) | 82.9% (inactive) | -3.71% (inactive) | 86.6 | 82.9 | -5.81% (inactive) | -4.92% (inactive)
16 | Cn1c(=O)c2c(nc(N3CCCCC3)n2CCSc2nc3ccccc3o2)n(C)c1=O | 100 | 105% (inactive) | 100% (inactive) | 88.4% (inactive) | 82.2% (inactive) | 1.8% (inactive) | 80.4 | 82.2 | -0.67% (inactive) | -6.39% (inactive)
